From ChEMBL document CHEMBL3414569, “Amino acid modified xanthone derivatives: novel, highly promising membrane-active antimicrobials for multidrug-resistant Gram-positive bacterial infections” (J Med Chem, 2015)
In brackets after ≈: the same amount, converted by molar mass. Activity calls are given as the source filed them.

Tests used:
[1] = Selectivity index, ratio of HC50 for induction of hemolysis in New Zealand white rabbit RBC to MIC for Staphylococcus aureus DM4001
[2] = Selectivity index, ratio of HC50 for induction of hemolysis in New Zealand white rabbit RBC to MIC for Bacillus cereus ATCC 11778
[3] = Induction of hemolysis in New Zealand white rabbit RBC after 1 hr; assay type: cell-based, Oryctolagus cuniculus, Erythrocyte; conditions: New Zealand white, red blood cells (RBC)
In short: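 Fresh red blood cells isolated from New Zealand white rabbits. Lysis measured over a compound concentration series; HC50 taken as the concentration lysing 50% of RBCs.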

[4] = tested on: Staphylococcus aureus; assay: Antimicrobial activity against Staphylococcus aureus ATCC 29213 infected in mouse cornea infection model assessed as reduction in viable bacterial count at 0.02% solution applied topically 5 times/day dosed 1 day after infection relative to control; assay type: functional
In short: (§1)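 Mouse cornea given three superficial 1 mm scratches on one eye under ketamine/xylazine, then 10 μL of S. aureus ATCC 29213 suspension (1 × 10^8 CFU/mL in USP phosphate buffer) applied topically. Treated topically 5 times/day from day 1 postinfection; PBS negative control; 4 mice/group killed on days 1, 2 and 3. Corneas homogenized in 0.9% NaCl with 0.25% BSA, plated in duplicate on TSA (48 h, 35 °C); log10 CFU/cornea.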

[5] = tested on: Staphylococcus aureus; assay: Antimicrobial activity against methicillin resistant Staphylococcus aureus DM21455 by broth macrodilution method; assay type: functional
In short: (§2)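 Broth macrodilution MIC in Mueller Hinton broth following CLSI guidelines. Inoculum was prepared by direct colony suspension from an 18−20 h tryptic soy agar plate.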

[6] = tested on: Staphylococcus aureus; assay: Antimicrobial activity against methicillin resistant Staphylococcus aureus DM09809R by broth macrodilution method; assay type: functional; in short: as §2
[7] = tested on: Staphylococcus aureus; assay: Antimicrobial activity against Staphylococcus aureus DM4001 by broth macrodilution method; assay type: functional; in short: as §2
[8] = tested on: Bacillus cereus; assay: Antimicrobial activity against Bacillus cereus ATCC 11778 by broth macrodilution method; assay type: functional
In short: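 CLSI broth macrodilution in Mueller Hinton broth. Inoculum was made by direct colony suspension from colonies on an 18−20 h tryptic soy agar plate. The value is the MIC.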

[9] = Selectivity index, ratio of HC50 for induction of hemolysis in New Zealand white rabbit RBC to MIC for Staphylococcus aureus DM09809R
[10] = Selectivity index, ratio of HC50 for induction of hemolysis in New Zealand white rabbit RBC to MIC for Staphylococcus aureus DM21455
[11] = tested on: Staphylococcus aureus; assay: Antimicrobial activity against epidemic methicillin resistant Staphylococcus aureus isolates by broth macrodilution method; assay type: functional
[12] = tested on: Staphylococcus aureus; assay: Antimicrobial activity against vancomycin-intermediate sensitive Staphylococcus aureus isolates by broth macrodilution method; assay type: functional
[13] = tested on: Streptococcus; assay: Antimicrobial activity against Streptococcus isolates by broth macrodilution method; assay type: functional
[14] = tested on: Staphylococcus aureus; assay: Antimicrobial activity against multidrug resistant Staphylococcus aureus isolates by broth macrodilution method; assay type: functional
[15] = tested on: Staphylococcus aureus; assay: Antimicrobial activity against teicoplanin intermediate resistant Staphylococcus aureus isolates by broth macrodilution method; assay type: functional
[16] = tested on: Listeria monocytogenes; assay: Antimicrobial activity against Listeria monocytogenes isolates by broth macrodilution method; assay type: functional
[17] = tested on: Enterococcus; assay: Antimicrobial activity against vancomycin-resistant Enterococcus isolates by broth macrodilution method; assay type: functional
[18] = tested on: Staphylococcus aureus; assay: Bactericidal activity against methicillin resistant Staphylococcus aureus DM21455 assessed as induction of bacterial killing at 1 times MIC after 1 hr by cell counting based time kill assay; assay type: functional
In short: (§3)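 Time-kill at 35 °C with colonies taken from an 18−20 h tryptic soy agar plate and suspended in CA-MHB at 10^5−10^6 CFU/mL, then drug added. Aliquots taken at set times were diluted 10-fold serially in D/E neutralization broth, spread on tryptic soy agar, incubated 48−72 h at 35 °C, and colonies counted. Strains: MRSA DM21455, vanA and vanB VRE.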

[19] = tested on: Lipid bilayer; assay: Binding affinity to DOPE/DOPG large unilamellar vesicles by 1D 1H NMR spectroscopy
In short: (§4)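 Liposomes prepared as for the leakage LUVs: 30 mM DOPE/DOPG (75:25) or 30 mM DOPC. 1D 1H spectra of 1 mM compound recorded in water and in each liposome type at 600 MHz, 25 °C.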

[20] = tested on: Lipid bilayer; assay: Induction of vesicle leakage in DOPE/DOPG large unilamellar vesicles assessed as calcein release at 1/16 compound to lipid ratio by fluorescence assay; assay type: functional
In short: (§5)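 100 nm LUVs (DOPE/DOPG 75/25 or DOPC) made by film hydration in 80 mM calcein, 50 mM HEPES, 100 mM NaCl, 0.3 mM EDTA, pH 7.4. Then 7 freeze–thaw cycles, 15 extrusions and Sephadex G-50 clean-up. Compound added from DMF (<0.2%) at 50 μM final phospholipid. Fluorescence read at ex 490/em 520 nm for 30 min; 0.1% Triton X-100 set 100% lysis; three independent experiments.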

[21] = tested on: Staphylococcus aureus; assay: Antimicrobial activity against Staphylococcus aureus ATCC 29213 infected in mouse cornea infection model assessed as reduction in viable bacterial count at 0.3% solution applied topically 5 times/day dosed 1 day after infection relative to control; assay type: functional; in short: as §1
[22] = Retention time of the compound; assay type: physicochemical
In short: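 Reverse-phase HPLC of 20 μL injections of a 10 μg/mL sample at 1 mL/min. Gradient: 5−55% ACN over 5 min, then 55−95% over 15 min.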

[23] = tested on: Staphylococcus aureus; assay: Antimicrobial activity against methicillin resistant Staphylococcus aureus DM21455 in presence of 4% BSA by broth macrodilution method; assay type: functional
In short: (§6)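 MIC by CLSI broth macrodilution in Mueller Hinton broth, with BSA added to the bacterial suspension at a final 4% w/v. Inoculum was made by direct colony suspension from an 18−20 h tryptic soy agar plate.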

[24] = tested on: Mus musculus; assay: Toxicity in C57BL6 mouse eye assessed as effect on corneal clarity at 3 mg/ml applied topically 5 times/day for 4 days by slit lamp biomicroscopy; assay type: organism-based, Cornea; conditions: in vivo, topical_or_ocular, 96 h
In short: (§7)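 Three healthy wild-type C57BL6 mice (6−8 weeks) per treatment received 0.5, 1 or 3 mg/mL compound in 10 mM PBS. Applied topically to the eye 5 times/day for 4 days. Corneal clarity checked daily through day 4 by slit-lamp biomicroscopy; histological sections also inspected.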

[25] = tested on: Mus musculus; assay: Toxicity in C57BL6 mouse eye assessed as inflammatory response at 3 mg/ml applied topically 5 times/day for 4 days by slit lamp biomicroscopy; assay type: organism-based; conditions: in vivo, topical_or_ocular, 96 h; in short: as §7
[26] = tested on: Enterococcus; assay: Antimicrobial activity against vancomycin-sensitive Enterococcus isolates by broth macrodilution method; assay type: functional
[27] = tested on: Lipid bilayer; assay: Induction of vesicle leakage in DOPC large unilamellar vesicles assessed as calcein release at 1/16 compound to lipid ratio by fluorescence assay; assay type: functional; in short: as §5
[28] = tested on: Staphylococcus aureus; assay: Antimicrobial activity against methicillin sensitive Staphylococcus aureus isolates by broth macrodilution method; assay type: functional
[29] = tested on: Staphylococcus aureus; assay: Antimicrobial activity against methicillin resistant Staphylococcus aureus DM21455 in absence of 4% BSA by broth macrodilution method; assay type: functional; in short: as §2
[30] = tested on: Staphylococcus epidermidis; assay: Antimicrobial activity against Staphylococcus epidermidis isolates by broth macrodilution method; assay type: functional
[31] = tested on: Staphylococcus aureus; assay: Antimicrobial activity against methicillin resistant Staphylococcus aureus isolates by broth macrodilution method; assay type: functional
[32] = tested on: Corynebacterium jeikeium; assay: Antimicrobial activity against Corynebacterium jeikeium isolates by broth macrodilution method; assay type: functional
[33] = tested on: Staphylococcus aureus; assay: Antimicrobial activity against Staphylococcus aureus ATCC 29213 by broth macrodilution method; assay type: functional; in short: as §2
[34] = tested on: Mus musculus; assay: Toxicity in C57BL6 mouse eye assessed as induction of toxicity related clinical signs at 3 mg/ml applied topically 5 times/day for 4 days; assay type: organism-based; conditions: in vivo, topical_or_ocular, 96 h; in short: as §7
[35] = tested on: Staphylococcus aureus; assay: Antimicrobial activity against Staphylococcus aureus ATCC 29213 in absence of 4% BSA by broth macrodilution method; assay type: functional; in short: as §2
[36] = tested on: Lipid bilayer; assay: Binding affinity to DOPC large unilamellar vesicles by 1D 1H NMR spectroscopy; in short: as §4
[37] = tested on: Staphylococcus aureus; assay: Bactericidal activity against methicillin resistant Staphylococcus aureus DM21455 assessed as induction of bacterial killing at 2 times MIC after 30 mins by cell counting based time kill assay; assay type: functional; in short: as §3
[38] = tested on: Staphylococcus aureus; assay: Antimicrobial activity against Staphylococcus aureus ATCC 29213 in presence of 4% BSA by broth macrodilution method; assay type: functional; in short: as §6
[39] = tested on: Staphylococcus aureus; assay: Antimicrobial activity against Staphylococcus aureus ATCC 29213 at 0.5 times MIC measured after 17 passages by multistep passage drug resistance selection study relative to wild type Staphylococcus aureus ATCC 29213 before passage; assay type: functional
In short: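 Multipassage selection in S. aureus ATCC29213 across an eight-concentration dilution series. Growth was read after 20−22 h. Bacteria growing at 0.5 × MIC were repassaged into a fresh series, 17 passages in total. Resistance was defined as a more than 4-fold rise over the initial MIC.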

[40] = tested on: Mus musculus; assay: Toxicity in C57BL6 mouse eye assessed as effect on wound closure at 3 mg/ml applied topically 5 times/day for 4 days by slit lamp biomicroscopy; assay type: organism-based; conditions: in vivo, topical_or_ocular, 96 h

For `CCN(CC)CCCCOc1cc2oc3cc(OCCCCN(CC)CC)c(OC)c(CC=C(C)C)c3c(=O)c2c(O)c1CC=C(C)C`, the Selectivity Index [1] was 7, the Selectivity Index [2] was 7 and the HC50 at 1 h [3] was 20 µg/mL. For the same compound, the Ratio [4] was <1, the MIC [5] was 0.5 µg/mL (≈ 0.752 µM) and the MIC [6] was 2 µg/mL (≈ 3.01 µM). The MIC [7] was 2 µg/mL (≈ 3.01 µM), the MIC [8] was 3 µg/mL (≈ 4.51 µM) and the Selectivity Index [9] was 7. It also gave a Selectivity Index [10] of 7.

`COC(=O)[C@H](CCCNC(=N)N)NC(=O)COc1cc2oc3cc(OCC(=O)N[C@@H](CCCNC(=N)N)C(=O)OC)c(OC)c(CC=C(C)C)c3c(=O)c2c(O)c1CC=C(C)C` showed an MIC [11] of 2 µg/mL (≈ 2.31 µM), an MIC [12] of 4 µg/mL (≈ 4.61 µM) and an MIC [13] of 4 µg/mL (≈ 4.61 µM). For the same compound, the Selectivity Index [1] was 77, the MIC [14] was 2 µg/mL (≈ 2.31 µM) and the MIC [15] was 2 µg/mL (≈ 2.31 µM). It also gave a Selectivity Index [2] of 77, an MIC [16] of 4 µg/mL (≈ 4.61 µM) and an HC50 at 1 h [3] of 232 µg/mL. The MIC [17] was 2 µg/mL (≈ 2.31 µM), the Activity [18] was 99.9% and the Activity [19] was “Active”. For the same compound, the Activity [20] was 68%, the “inhibition (INH)” value [21] was 99.7% and the Retention_time [22] was 7.96 min. For the same compound, the MIC [23] was 6.25 µg/mL, the Activity [24] was “Non-toxic” and the Activity [25] was “Non-toxic”. It also gave an MIC [26] of 2 µg/mL (≈ 2.31 µM), an MIC [5] of 3 µg/mL (≈ 3.46 µM) and an Activity [27] of 32%. The MIC [6] was 3 µg/mL (≈ 3.46 µM), the MIC [28] was 2 µg/mL (≈ 2.31 µM) and the MIC [7] was 2 µg/mL (≈ 2.31 µM). The MIC [29] was 3.12 µg/mL (≈ 3.6 µM), the MIC [8] was 2 µg/mL (≈ 2.31 µM) and the MIC [30] was 2 µg/mL (≈ 2.31 µM). For the same compound, the MIC [31] was 2 µg/mL (≈ 2.31 µM), the MIC [32] was 4 µg/mL (≈ 4.61 µM) and the MIC [33] was 3 µg/mL (≈ 3.46 µM). For the same compound, the Activity [34] was “Non-toxic”, the Selectivity Index [9] was 77 and the MIC [35] was 1.56 µg/mL (≈ 1.8 µM). The Activity [36] was “inactive”, the Activity [37] was 99.9% and the Selectivity Index [10] was 77. For the same compound, the MIC [38] was 3.12 µg/mL, the Activity [39] was “Active” and the Activity [40] was “Non-toxic”.
